Results from ChEMBL document CHEMBL1781898, “Orally active achiral N-hydroxyformamide inhibitors of ADAM-TS4 (aggrecanase-1) and ADAM-TS5 (aggrecanase-2) for the treatment of osteoarthritis” (Bioorg Med Chem Lett, 2011).
≈ marks a conversion by molar mass, not a printed value. Calls of active or inactive are those of the source. No cut-off for these calls is given here.

Columns and labels:
[1] = Volume of distribution at steady state in dog at 1 mg/kg, iv and 1 mg/kg, po; assay type: ADME, organism-based, Canis lupus familiaris; settings: in vivo, read-out: Vdss
[2] = Oral bioavailability in rat; assay type: ADME, organism-based; settings: in vivo
[3] = Clearance in dog at 1 mg/kg, iv and 1 mg/kg, po; assay type: ADME, organism-based, Canis lupus familiaris; settings: in vivo
Cytochrome P450 2C19 = Cytochrome P450 2C19 (Homo sapiens, UniProt P33261); assay: Inhibition of CYP2C19; assay type: ADME
Method in brief: (§1)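 Inhibition of cytochrome P450 isoforms 1A2, 2C9, 2C19, 2D6 and 3A4, reported as pIC50.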

[4] = Half life in mouse; assay type: ADME, organism-based; settings: in vivo
[5] = Oral bioavailability in dog; assay type: ADME, organism-based, Canis lupus familiaris; settings: in vivo
[6] = Free drug level in dog; assay type: ADME, organism-based, Canis lupus familiaris; settings: in vivo
[7] = Clearance in mouse; assay type: ADME, organism-based; settings: in vivo
[8] = Apparent permeability across basolateral to apical side in human Caco2 cells at 10 uM; assay type: ADME, cell-based; settings: Caco-2
[9] = Free drug level in human; assay type: ADME, organism-based; settings: in vivo
[10] = Thermodynamic solubility of the compound in phosphate buffer at pH 7.4 after 24 hrs; assay type: physicochemical; settings: read-out: Therm_solubility
Cytochrome P450 3A4 = Cytochrome P450 3A4 (Homo sapiens, UniProt P08684); assay: Inhibition of CYP3A4; assay type: ADME; method in brief: as §1
[11] = Free drug level in rat; assay type: ADME, organism-based; settings: in vivo
Cytochrome P450 1A2 = target: T1, Cytochrome P450 1A2 (Homo sapiens, UniProt P05177); assay: Inhibition of CYP1A2; assay type: ADME; method in brief: as §1
T1 sequence (P05177 whole entry): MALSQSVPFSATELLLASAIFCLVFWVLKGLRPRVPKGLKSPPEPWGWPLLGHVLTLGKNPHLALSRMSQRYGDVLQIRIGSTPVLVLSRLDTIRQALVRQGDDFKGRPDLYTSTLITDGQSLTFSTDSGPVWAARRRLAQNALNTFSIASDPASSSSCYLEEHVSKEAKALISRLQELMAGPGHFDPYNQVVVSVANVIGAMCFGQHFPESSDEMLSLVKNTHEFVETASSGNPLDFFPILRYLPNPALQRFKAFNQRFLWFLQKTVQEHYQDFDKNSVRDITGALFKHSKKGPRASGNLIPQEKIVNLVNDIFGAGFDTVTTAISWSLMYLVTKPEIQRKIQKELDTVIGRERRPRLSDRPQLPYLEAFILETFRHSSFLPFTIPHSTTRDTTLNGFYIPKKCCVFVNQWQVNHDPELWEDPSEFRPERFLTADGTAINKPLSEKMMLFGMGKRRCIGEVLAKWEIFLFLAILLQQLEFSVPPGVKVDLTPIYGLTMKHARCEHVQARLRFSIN

Cytochrome P450 2D6 = Cytochrome P450 2D6 (Homo sapiens, UniProt P10635); assay: Inhibition of CYP2D6; assay type: ADME; method in brief: as §1
[12] = Intrinsic clearance in human hepatocytes measured per million cells; assay type: ADME, cell-based, Liver, Hepatocyte
Method in brief: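 Human hepatocyte metabolism; intrinsic clearance expressed as μL/min/10⁶ cells, reported as mean of six separate experiments.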

[13] = Volume of distribution at steady state in rat at 2 mg/kg, iv and 3 to 10 mg/kg, po; assay type: ADME, organism-based; settings: in vivo, read-out: Vdss
Cavia porcellus = assay: Inhibition of ADAMTS4 in sc dosed Dunkin hartley guinea pig spontaneous osteoarthritis model assessed as reduction in NITEGE release in medial cartilage at concentration equivalent to 4 to 7 fold human ADAMTS4 FRET IC50 administered for 7 days; assay type: functional, organism-based
Method in brief: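 Compound given for 7 days via subcutaneous mini-pump; articular cartilage then dissected from medial tibial plateau of hind knee joints and NITEGE neo-epitope levels measured in cartilage extracts versus vehicle-treated animals; significance P < 0.05.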

Cytochrome P450 2C9 = Cytochrome P450 2C9 (Homo sapiens, UniProt P11712); assay: Inhibition of CYP2C9; assay type: ADME; method in brief: as §1
Homo sapiens [14] = species: Homo sapiens; assay: Inhibition of aggrecanase activity in IL-1, OSM and plasminogen-stimulated human articular cartilage explant assessed as reduction in CTXII peptide release at 10 uM after 14 days
[15] = target: T2, A disintegrin and metalloproteinase with thrombospondin motifs 5 (Homo sapiens, UniProt Q9UNA0); assay: Inhibition of ADAMTS-5 assessed as substrate cleavage after 16 hrs by fluorescence assay
T2 sequence (Q9UNA0 whole entry): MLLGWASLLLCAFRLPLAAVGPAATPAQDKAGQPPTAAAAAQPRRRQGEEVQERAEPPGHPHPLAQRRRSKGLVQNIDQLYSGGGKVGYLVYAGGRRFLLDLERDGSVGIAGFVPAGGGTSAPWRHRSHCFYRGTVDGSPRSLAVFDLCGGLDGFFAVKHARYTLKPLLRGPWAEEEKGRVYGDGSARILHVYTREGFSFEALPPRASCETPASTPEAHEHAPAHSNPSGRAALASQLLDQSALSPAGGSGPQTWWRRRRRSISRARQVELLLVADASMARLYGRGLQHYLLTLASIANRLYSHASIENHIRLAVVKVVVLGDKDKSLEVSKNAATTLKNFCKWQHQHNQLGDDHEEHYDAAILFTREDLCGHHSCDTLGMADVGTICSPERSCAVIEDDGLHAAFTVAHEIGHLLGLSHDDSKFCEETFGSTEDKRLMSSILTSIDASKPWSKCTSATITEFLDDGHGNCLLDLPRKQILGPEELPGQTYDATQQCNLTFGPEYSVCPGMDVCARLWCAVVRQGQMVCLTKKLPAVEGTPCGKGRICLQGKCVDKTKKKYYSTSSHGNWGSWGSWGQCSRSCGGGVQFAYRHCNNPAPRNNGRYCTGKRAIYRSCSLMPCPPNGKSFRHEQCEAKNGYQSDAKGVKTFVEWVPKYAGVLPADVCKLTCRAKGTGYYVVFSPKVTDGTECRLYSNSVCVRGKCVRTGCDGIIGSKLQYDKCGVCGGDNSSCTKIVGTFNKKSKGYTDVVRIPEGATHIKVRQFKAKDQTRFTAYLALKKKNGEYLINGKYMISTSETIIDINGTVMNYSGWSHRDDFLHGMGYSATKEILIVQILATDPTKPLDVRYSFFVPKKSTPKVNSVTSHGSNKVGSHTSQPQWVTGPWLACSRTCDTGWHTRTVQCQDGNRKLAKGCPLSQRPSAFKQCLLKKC
Method in brief: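 Enzyme inhibition IC50s derived from at least six measurements, standard errors normally <5% within an assay; a standard compound run to keep assay-to-assay variability within twofold.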

[16] = Intrinsic clearance in human liver microsomes; assay type: ADME, Microsome
Method in brief: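 Human liver microsome metabolism; intrinsic clearance expressed as μL/min/mg, reported as mean of eight separate experiments.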

[17] = Lipophilicity, log D of the compound; assay type: physicochemical; settings: octanol/water
[18] = target: Voltage-gated inwardly rectifying potassium channel KCNH2 (Homo sapiens, UniProt Q12809)
[19] = Half life in rat at 2 mg/kg, iv and 3 to 10 mg/kg, po; assay type: ADME, organism-based; settings: in vivo
[20] = Apparent permeability across apical to basolateral side in human Caco2 cells at 10 uM; assay type: ADME, cell-based; settings: Caco-2
[21] = Volume of distribution at steady state in mouse; assay type: ADME, organism-based; settings: in vivo, read-out: Vdss
Homo sapiens [22] = species: Homo sapiens; assay: Inhibition of aggrecanase activity in IL-1, OSM and plasminogen-stimulated human articular cartilage explant assessed as reduction in CTXII peptide release at 10 uM after 21 days
Method in brief: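 Human cartilage stimulated with interleukin-1, oncostatin-M and plasminogen for 21 days, without or with 10 µM compound.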

Chain of Cytochrome P450 3A4 (P08684 whole entry): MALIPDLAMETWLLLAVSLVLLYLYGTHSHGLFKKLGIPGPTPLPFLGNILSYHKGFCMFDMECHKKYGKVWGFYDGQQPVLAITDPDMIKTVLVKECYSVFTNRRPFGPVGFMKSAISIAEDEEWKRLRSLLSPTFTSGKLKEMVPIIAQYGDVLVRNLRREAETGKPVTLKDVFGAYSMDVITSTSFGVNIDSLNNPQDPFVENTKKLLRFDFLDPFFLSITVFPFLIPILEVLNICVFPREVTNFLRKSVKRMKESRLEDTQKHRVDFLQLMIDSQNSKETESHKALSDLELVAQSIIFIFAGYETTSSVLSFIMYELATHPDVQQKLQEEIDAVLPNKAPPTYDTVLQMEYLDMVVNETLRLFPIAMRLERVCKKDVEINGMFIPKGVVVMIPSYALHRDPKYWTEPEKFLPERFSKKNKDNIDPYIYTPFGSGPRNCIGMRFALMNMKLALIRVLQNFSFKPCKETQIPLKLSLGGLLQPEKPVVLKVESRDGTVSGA
Chain of Cytochrome P450 2C19 (P33261 whole entry, canonical isoform): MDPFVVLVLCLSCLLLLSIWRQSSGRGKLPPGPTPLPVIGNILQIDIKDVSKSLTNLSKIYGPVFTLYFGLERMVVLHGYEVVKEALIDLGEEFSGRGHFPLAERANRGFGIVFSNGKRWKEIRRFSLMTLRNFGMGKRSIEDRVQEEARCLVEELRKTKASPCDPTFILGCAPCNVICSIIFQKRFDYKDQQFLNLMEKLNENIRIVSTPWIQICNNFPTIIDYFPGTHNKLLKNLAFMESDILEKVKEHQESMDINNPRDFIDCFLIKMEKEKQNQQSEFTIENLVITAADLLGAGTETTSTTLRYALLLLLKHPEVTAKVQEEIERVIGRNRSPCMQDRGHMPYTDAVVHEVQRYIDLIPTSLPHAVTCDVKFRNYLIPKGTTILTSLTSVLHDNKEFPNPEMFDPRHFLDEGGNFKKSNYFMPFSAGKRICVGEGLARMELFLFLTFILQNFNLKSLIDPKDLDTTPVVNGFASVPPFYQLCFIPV
Chain of Cytochrome P450 2C9 (P11712 whole entry): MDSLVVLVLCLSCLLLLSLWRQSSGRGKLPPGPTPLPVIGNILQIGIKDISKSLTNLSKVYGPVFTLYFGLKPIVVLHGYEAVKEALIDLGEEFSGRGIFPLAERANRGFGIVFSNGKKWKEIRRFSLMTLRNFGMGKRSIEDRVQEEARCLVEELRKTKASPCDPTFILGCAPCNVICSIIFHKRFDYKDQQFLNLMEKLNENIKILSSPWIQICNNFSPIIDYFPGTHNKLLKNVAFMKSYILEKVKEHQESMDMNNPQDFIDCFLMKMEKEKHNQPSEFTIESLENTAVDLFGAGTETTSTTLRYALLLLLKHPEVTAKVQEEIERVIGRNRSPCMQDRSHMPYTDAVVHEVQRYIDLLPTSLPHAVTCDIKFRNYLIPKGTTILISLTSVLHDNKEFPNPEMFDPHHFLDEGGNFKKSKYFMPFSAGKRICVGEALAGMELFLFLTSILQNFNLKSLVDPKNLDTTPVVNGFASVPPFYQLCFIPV
Chain of Cytochrome P450 2D6 (P10635 whole entry): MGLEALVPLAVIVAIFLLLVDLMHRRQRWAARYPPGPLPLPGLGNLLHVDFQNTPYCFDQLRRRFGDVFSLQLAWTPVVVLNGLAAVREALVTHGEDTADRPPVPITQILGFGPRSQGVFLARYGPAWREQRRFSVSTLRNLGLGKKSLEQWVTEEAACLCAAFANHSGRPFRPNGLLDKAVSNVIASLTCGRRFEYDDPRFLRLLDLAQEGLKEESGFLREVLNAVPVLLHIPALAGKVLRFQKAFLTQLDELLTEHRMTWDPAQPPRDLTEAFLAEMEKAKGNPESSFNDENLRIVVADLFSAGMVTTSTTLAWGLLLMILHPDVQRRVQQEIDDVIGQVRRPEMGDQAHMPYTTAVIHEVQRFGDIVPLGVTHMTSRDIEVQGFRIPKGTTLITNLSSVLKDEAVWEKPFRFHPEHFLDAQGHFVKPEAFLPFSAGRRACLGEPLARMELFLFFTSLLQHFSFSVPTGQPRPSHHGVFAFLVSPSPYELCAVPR
Chain of Voltage-gated inwardly rectifying potassium channel KCNH2 (Q12809 whole entry): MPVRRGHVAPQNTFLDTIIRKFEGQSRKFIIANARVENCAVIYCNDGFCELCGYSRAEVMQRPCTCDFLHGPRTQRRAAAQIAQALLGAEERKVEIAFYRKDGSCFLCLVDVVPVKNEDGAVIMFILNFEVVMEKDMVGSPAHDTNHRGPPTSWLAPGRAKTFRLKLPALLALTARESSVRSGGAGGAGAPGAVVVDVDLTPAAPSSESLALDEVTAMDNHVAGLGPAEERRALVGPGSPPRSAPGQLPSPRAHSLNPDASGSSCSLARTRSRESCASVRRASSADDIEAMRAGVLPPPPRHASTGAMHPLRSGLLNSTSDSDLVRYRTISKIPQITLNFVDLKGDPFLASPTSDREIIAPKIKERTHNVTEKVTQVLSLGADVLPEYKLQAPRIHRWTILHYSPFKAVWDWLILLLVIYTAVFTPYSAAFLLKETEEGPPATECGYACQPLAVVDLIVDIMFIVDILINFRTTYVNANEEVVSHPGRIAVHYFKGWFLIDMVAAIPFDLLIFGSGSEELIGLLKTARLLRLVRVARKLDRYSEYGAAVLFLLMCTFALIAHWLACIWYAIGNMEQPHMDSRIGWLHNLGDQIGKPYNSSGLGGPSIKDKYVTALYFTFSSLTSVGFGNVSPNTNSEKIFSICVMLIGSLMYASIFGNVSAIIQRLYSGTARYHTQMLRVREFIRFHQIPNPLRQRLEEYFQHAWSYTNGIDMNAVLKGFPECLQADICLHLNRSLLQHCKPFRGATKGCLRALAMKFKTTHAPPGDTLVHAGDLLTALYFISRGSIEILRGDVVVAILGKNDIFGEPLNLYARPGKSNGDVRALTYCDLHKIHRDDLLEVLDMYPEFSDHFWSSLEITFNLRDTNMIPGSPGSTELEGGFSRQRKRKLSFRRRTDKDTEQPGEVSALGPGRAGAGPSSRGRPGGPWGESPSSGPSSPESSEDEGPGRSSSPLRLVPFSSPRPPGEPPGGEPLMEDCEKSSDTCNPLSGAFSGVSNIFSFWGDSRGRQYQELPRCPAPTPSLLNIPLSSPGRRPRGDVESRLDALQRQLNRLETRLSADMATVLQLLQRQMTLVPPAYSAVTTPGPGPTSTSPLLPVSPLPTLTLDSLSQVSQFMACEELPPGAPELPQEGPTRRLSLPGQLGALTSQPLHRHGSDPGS

- Vd [1]: 9.2 L/kg
- bioavailability [2]: 1%
- clearance [3]: 20.7 mL/min/kg
- inhibition (INH) (Cytochrome P450 2C19): Not Active
- half-life [4]: 5.4 h
- bioavailability [5]: 20%
- fraction unbound [6]: 0.25
- clearance [7]: 16.8 mL/min/kg
- Papp B→A at 10 µM [8]: 10.9 ×10⁻⁶ cm/s
- fraction unbound [9]: 0.11
- solubility thermodynamic at 24 h [10]: 150 µM (≈ 76.7 µg/mL)
- inhibition (INH) (Cytochrome P450 3A4): Not Active
- fraction unbound [11]: 0.22
- inhibition (INH) (Cytochrome P450 1A2): Not Active
- inhibition (INH) (Cytochrome P450 2D6): Not Active
- hepatocyte CLint [12]: < 2 µL/min/1e6 cells
- Vd [13]: 7.4 L/kg
- inhibition (INH) (Cytochrome P450 2C9): Not Active
- inhibition (Homo sapiens [14]): Active
- IC50 [15]: 0.023 µM
- microsomal CLint [16]: 29.4 µL/min/mg
- logD [17]: 1.6
- half-life [19]: 11 h
- Papp A→B at 10 µM [20]: 5.3 ×10⁻⁶ cm/s
- Vd [21]: 7.2 L/kg
- inhibition (Homo sapiens [22]): Active
SMILES: Cc1noc(C)c1CCC1CCN(S(=O)(=O)C[C@](C)(C[C@H](C)c2ncc(F)cn2)N(O)C=O)CC1
- inhibition (Cavia porcellus): Active
- IC50 [18]: 65 µM
